ChEMBL document CHEMBL1121608, “Modification of the 5' position of purine nucleosides. 2. Synthesis and some cardiovascular properties of adenosine-5'-(N-substituted)carboxamides” (J Med Chem, 1980)

Assays:
Canis familiaris [1] = test: Tested for percent increase in coronary sinus partial pressure of oxygen (PO2) in open chest anesthetized dog at intravenous dosage of 10.00 mg/kg; format: functional, Canis lupus familiaris
Canis familiaris [2] = test: Total time in minutes elapsed from the initiation of the change until return to the pretest value of heart rate in coronary sinus of anesthetized dog at intravenous dosage of 10 mg/kg; format: functional, Canis lupus familiaris
Canis familiaris [3] = test: Total time in minutes elapsed from the initiation of the change until return to the pretest value of blood pressure in coronary sinus of anesthetized dog at intravenous dosage of 10 mg/kg; format: functional, Canis lupus familiaris
Canis familiaris [4] = test: Tested for the percent increase in aortic blood pressure (BP) in open chest anesthetized dog at intravenous dosage of 10.00 mg/kg; format: functional, Canis lupus familiaris, Artery
Summary of the method: (§1)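 Open-chest anesthetized dogs, compound given iv at the stated dose. Aortic blood pressure is reported as the change from the control (pre-dose) value. Other set-up follows the group's earlier cardiovascular protocol.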

Canis familiaris [5] = test: Total time in minutes elapsed from the initiation of the change until return to the pretest value of oxygen partial pressure in coronary sinus of anesthetized dog at intravenous dosage of 10 mg/kg; format: functional, Canis lupus familiaris
Summary of the method: (§2)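 Open-chest anesthetized dogs given compound by intravenous injection. Coronary sinus PO2 was monitored, and duration was the total time in minutes from the onset of the change until return to the pretest value.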

[6] = Lethal dose in mice after peroral administration; format: toxicity, organism-based; settings: mouse, in vivo, po
Summary of the method: (§3)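 Male and female mice, three per dose group, were given the compound by the stated route in increments of 0.5 log doses. The LD50 was estimated as an approximate value.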

[7] = Lethal dose in mice after intraperitoneal administration; format: toxicity, organism-based; settings: mouse, in vivo, ip; summary of the method: as §3
Canis familiaris [8] = test: Total time in minutes elapsed from the initiation of the change until return to the pretest value of oxygen partial pressure in coronary sinus of anesthetized dog at intravenous dosage of 1 mg/kg; format: functional, Canis lupus familiaris; summary of the method: as §2
Canis familiaris [9] = test: Tested for percent increase in coronary sinus partial pressure of oxygen (PO2) in open chest anesthetized dog at intravenous dosage of 1.00 mg/kg; format: functional, Canis lupus familiaris
Canis familiaris [10] = test: Total time in minutes elapsed from the initiation of the change until return to the pretest value of blood pressure in coronary sinus of anesthetized dog at intravenous dosage of 1 mg/kg; format: functional, Canis lupus familiaris
Canis familiaris [11] = test: Tested for the percent increase in aortic blood pressure (BP) in open chest anesthetized dog at intravenous dosage of 1.00 mg/kg; format: functional, Canis lupus familiaris, Artery; summary of the method: as §1
Canis familiaris [12] = test: Total time in minutes elapsed from the initiation of the change until return to the pretest value of heart rate in coronary sinus of anesthetized dog at intravenous dosage of 1 mg/kg; format: functional, Canis lupus familiaris
Canis familiaris [13] = test: Total time in minutes elapsed from the initiation of the change until return to the pretest value of blood pressure in coronary sinus of anesthetized dog at intravenous dosage of 0.01 mg/kg; format: functional, Canis lupus familiaris
Canis familiaris [14] = test: Total time in minutes elapsed from the initiation of the change until return to the pretest value of oxygen partial pressure in coronary sinus of anesthetized dog at intravenous dosage of 0.01 mg/kg; format: functional, Canis lupus familiaris
Canis familiaris [15] = test: Total time in minutes elapsed from the initiation of the change until return to the pretest value of heart rate in coronary sinus of anesthetized dog at intravenous dosage of 0.01 mg/kg; format: functional, Canis lupus familiaris
Canis familiaris [16] = test: Tested for the percent increase in aortic blood pressure (BP) in open chest anesthetized dog at intravenous dosage of 0.01 mg/kg; format: functional, Canis lupus familiaris, Artery; summary of the method: as §1
Canis familiaris [17] = test: Tested for percent increase in coronary sinus partial pressure of oxygen (PO2) in open chest anesthetized dog at intravenous dosage of 0.01 mg/kg; format: functional, Canis lupus familiaris

Row | Compound | PO2 (Canis familiaris [1]) [%] | Duration (Canis familiaris [2]) [min] | Duration (Canis familiaris [3]) [min] | BP (Canis familiaris [4]) [%] | Duration (Canis familiaris [5]) [min] | LD50 [6] [mg/kg] | LD50 [7] [mg/kg] | Duration (Canis familiaris [8]) [min] | PO2 (Canis familiaris [9]) [%] | Duration (Canis familiaris [10]) [min] | BP (Canis familiaris [11]) [%] | Duration (Canis familiaris [12]) [min] | Duration (Canis familiaris [13]) [min] | Duration (Canis familiaris [14]) [min] | Duration (Canis familiaris [15]) [min] | BP (Canis familiaris [16]) [%] | PO2 (Canis familiaris [17]) [%]
1 | Cc1cccc(C)c1NC(=O)[C@H]1OC(n2cnc3c(N)ncnc32)[C@H](O)[C@@H]1O (stereo partly drawn) | 15 | 5 | 30 | 13 | 30 | > 1000 | > 1000 | – | – | – | – | – | – | – | – | – | –
2 | CC1(C)OC2[C@@H](C(=O)NC3CC3)O[C@@H](n3cnc4c(N)ncnc43)[C@H]2O1 (stereo partly drawn) | 9 | 1 | 1 | 26 | 60 | > 300 | > 300 | – | – | – | – | – | – | – | – | – | –
3 | Nc1ncnc2c1ncn2C1O[C@H](C(=O)NCc2ccco2)[C@@H](O)[C@H]1O (stereo partly drawn) | – | – | – | – | – | – | – | 20 | 22 | 20 | 1 | 20 | – | – | – | – | –
4 | CCNC(=O)[C@H]1O[C@@H](n2cnc3c(N)ncnc32)[C@H]2OC(C)(C)OC12 (stereo partly drawn) | 27 | 16 | 0 | 0 | 30 | – | – | – | – | – | – | – | – | – | – | – | –
5 | Cc1cccc(OCC(O)CNC(=O)[C@H]2OC(n3cnc4c(N)ncnc43)[C@H](O)[C@@H]2O)c1 (stereo partly drawn) | – | – | – | – | – | > 300 | > 300 | 7 | 42 | 30 | 3 | 1 | – | – | – | – | –
6 | COc1ccccc1N1CCN(C(=O)[C@H]2OC(n3cnc4c(N)ncnc43)[C@H](O)[C@@H]2O)CC1 (stereo partly drawn) | 107 | 60 | 60 | 7 | 15 | > 300 | > 300 | – | – | – | – | – | – | – | – | – | –
7 | Nc1ncnc2c1ncn2C1O[C@H](C(=O)Nc2ccccc2)[C@@H](O)[C@H]1O (stereo partly drawn) | – | – | – | – | – | > 1000 | > 1000 | 120 | 127 | 0 | 0 | 7 | – | – | – | – | –
8 | CCOC(=O)CNC(=O)[C@H]1OC(n2cnc3c(N)ncnc32)[C@H](O)[C@@H]1O (stereo partly drawn) | 9 | 11 | 30 | 6 | 30 | > 300 | > 300 | – | – | – | – | – | – | – | – | – | –
9 | Nc1ncnc2c1ncn2C1O[C@H](C(=O)N2CCOCC2)[C@@H](O)[C@H]1O (stereo partly drawn) | 0 | 0 | 0 | 0 | 0 | > 300 | > 300 | – | – | – | – | – | – | – | – | – | –
10 | CCNC(=O)[C@H]1O[C@@H](n2cnc3c(N)ncnc32)[C@@H](OC(C)=O)C1OC(C)=O (stereo partly drawn) | – | – | – | – | – | 2 | 2 | – | – | – | – | – | 70 | 120 | 120 | 12 | 52
11 | CN(C)CCNC(=O)[C@H]1OC(n2cnc3c(N)ncnc32)[C@H](O)[C@@H]1O (stereo partly drawn) | 13 | 15 | 15 | 5 | 2 | 500 | 20 | – | – | – | – | – | – | – | – | – | –
12 | C=CCNC(=O)[C@H]1O[C@@H](n2cnc3c(N)ncnc32)[C@H]2OC(C)(C)OC12 (stereo partly drawn) | – | – | – | – | – | > 1000 | > 1000 | 0 | 0 | 30 | 14 | 5 | – | – | – | – | –
13 | CCC(=O)c1ccccc1NC(=O)[C@H]1OC(n2cnc3c(N)ncnc32)[C@H](O)[C@@H]1O (stereo partly drawn) | 39 | 40 | 40 | 5 | 16 | > 1000 | > 1000 | – | – | – | – | – | – | – | – | – | –
14 | Nc1ncnc2c1ncn2C1O[C@H](C(=O)N2CCCCC2)[C@@H](O)[C@H]1O (stereo partly drawn) | 52 | 30 | 20 | 7 | 8 | > 1000 | > 1000 | – | – | – | – | – | – | – | – | – | –
15 | CC(=O)OC1[C@@H](C(=O)NC2CC2)O[C@@H](n2cnc3c(N)ncnc32)[C@H]1OC(C)=O (stereo partly drawn) | – | – | – | – | – | 20 | 5 | – | – | – | – | – | 270 | 270 | 270 | 31 | 67
16 | C=CCNC(=O)[C@H]1OC(n2cnc3c(N)ncnc32)[C@H](O)[C@@H]1O (stereo partly drawn) | – | – | – | – | – | > 1000 | 200 | – | – | – | – | – | 0 | 20 | 0 | 0 | 129
17 | CCCCCCNC(=O)[C@H]1OC(n2cnc3c(N)ncnc32)[C@H](O)[C@@H]1O (stereo partly drawn) | – | – | – | – | – | 500 | 200 | 40 | 100 | 0 | 0 | 6 | – | – | – | – | –
18 | C=CCN(CC=C)C(=O)[C@H]1OC(n2cnc3c(N)ncnc32)[C@H](O)[C@@H]1O (stereo partly drawn) | – | – | – | – | – | > 300 | > 300 | 40 | 66 | 0 | 0 | 0 | – | – | – | – | –
19 | Nc1ncnc2c1ncn2C1O[C@H](C(=O)Nc2ccc(F)cc2)[C@@H](O)[C@H]1O (stereo partly drawn) | 30 | 0 | 0 | 0 | 20 | > 1000 | 500 | – | – | – | – | – | – | – | – | – | –
20 | Nc1ncnc2c1ncn2[C@@H]1O[C@H](C(=O)NC2CC2)[C@@H](O)[C@H]1O | – | – | – | – | – | 5 | 2 | – | – | – | – | – | 150 | 150 | 150 | – | 136
21 | Nc1ncnc2c1ncn2[C@@H]1O[C@H](C(=O)NC2CCC2)[C@@H](O)[C@H]1O | – | – | – | – | – | 5 | 2 | – | – | – | – | – | 90 | 90 | 48 | – | 79
22 | CCNC(=O)[C@H]1O[C@@H](n2cnc3c(N)ncnc32)[C@H](O)[C@@H]1O [NECA] | – | – | – | – | – | 5 | 0.5 | – | – | – | – | – | 120 | 345 | 345 | – | 250
23 | CC(C)NC(=O)[C@H]1OC(n2cnc3c(N)ncnc32)[C@H](O)[C@@H]1O (stereo partly drawn) | – | – | – | – | – | 5 | 5 | – | – | – | – | – | 70 | 240 | 240 | – | 43
